pIC50, pKi: −log10 of the molar value. Square brackets hold non-standard residues; d marks the D form. Peptide text beside a SMILES is read from it. * marks the point of attachment. Piperazinyl(4-Ph) = c1ccc(N2CCN(*)CC2)cc1; dGly(2-thienyl) = N[C@@H](C(=O)O)c1cccs1
Assays:
[1] = target: T1, Endothelin-1 receptor (Homo sapiens, UniProt P25101); test: Ability to displace endothelin ([125I]ET1) from human Endothelin A receptor
T1 sequence (P25101 whole entry): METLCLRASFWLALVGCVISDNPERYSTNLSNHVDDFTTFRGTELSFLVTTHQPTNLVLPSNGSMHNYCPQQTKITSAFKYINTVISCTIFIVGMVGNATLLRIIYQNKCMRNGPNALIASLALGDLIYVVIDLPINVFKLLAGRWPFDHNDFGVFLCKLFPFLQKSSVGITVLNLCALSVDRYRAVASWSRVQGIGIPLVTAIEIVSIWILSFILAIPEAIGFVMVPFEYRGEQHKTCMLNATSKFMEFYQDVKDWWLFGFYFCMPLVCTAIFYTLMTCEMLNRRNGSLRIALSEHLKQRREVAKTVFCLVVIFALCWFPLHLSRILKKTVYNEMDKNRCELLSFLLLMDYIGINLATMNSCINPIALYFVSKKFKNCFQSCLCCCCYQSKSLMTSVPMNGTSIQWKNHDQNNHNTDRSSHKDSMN
In short: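 Membranes from CHO cells stably transfected with human ETA, prepared at 4 °C and stored at -80 °C. Buffer: 20 mM Tris pH 7.4, 100 mM NaCl, 10 mM MgCl2, 0.2% BSA, protease inhibitors. Bound ligand separated by glass-fibre filtration. Nonspecific binding with 1 µM unlabeled ET-1. IC50 is the mean of at least two determinations.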

[2] = Oral bioavailability in rat; assay type: ADME, organism-based; settings: in vivo
[3] = Ratio of endothelin A receptor and endothelin B receptor.
[4] = target: T2, Endothelin receptor type B (Homo sapiens, UniProt P24530); test: Ability to displace endothelin ([125I]ET1) from human Endothelin B receptor
T2 sequence (P24530 whole entry): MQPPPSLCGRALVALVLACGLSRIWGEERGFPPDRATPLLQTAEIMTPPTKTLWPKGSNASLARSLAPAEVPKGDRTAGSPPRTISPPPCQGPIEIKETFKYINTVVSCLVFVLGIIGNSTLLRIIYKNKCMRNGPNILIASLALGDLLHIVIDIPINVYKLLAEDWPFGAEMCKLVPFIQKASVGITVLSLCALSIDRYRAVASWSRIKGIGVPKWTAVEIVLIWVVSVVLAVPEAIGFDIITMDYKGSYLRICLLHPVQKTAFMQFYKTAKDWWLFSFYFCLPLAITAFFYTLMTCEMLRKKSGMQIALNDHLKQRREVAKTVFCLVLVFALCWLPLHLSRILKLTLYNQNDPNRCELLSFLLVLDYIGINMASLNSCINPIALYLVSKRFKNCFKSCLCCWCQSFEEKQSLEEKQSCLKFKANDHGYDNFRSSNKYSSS

[5] = Half-life is obtained after intravenous dosing of rats.; assay type: ADME, organism-based; settings: rat, in vivo
[6] = Maximum drug concentration is determined after oral dosing in rats.; assay type: ADME, organism-based; parameters: route oral; settings: rat, in vivo
[7] = target: T2, Endothelin receptor type B; test: Ability to block the ET-1-induced hydrolysis of inositol phosphate in Endothelin B receptor of chinese hamster ovary(CHO) cells.; assay type: functional
[8] = Half-life is obtained after oral dosing of rats.; assay type: ADME, organism-based; settings: rat, in vivo
[9] = system: Rattus norvegicus; test: (§1) Total drug exposure is determined after oral dosing in rats.; assay type: ADME, organism-based; parameters: concentration or dose not given beside the values; settings: in vivo
[10] = target: T3, Endothelin receptor type B (Sus scrofa, UniProt P35463); test: Ability to displace endothelin ([125I]ET-3) from endothelin B receptor derived from cerebellar tissue of porcine.
T3 sequence (P35463 whole entry): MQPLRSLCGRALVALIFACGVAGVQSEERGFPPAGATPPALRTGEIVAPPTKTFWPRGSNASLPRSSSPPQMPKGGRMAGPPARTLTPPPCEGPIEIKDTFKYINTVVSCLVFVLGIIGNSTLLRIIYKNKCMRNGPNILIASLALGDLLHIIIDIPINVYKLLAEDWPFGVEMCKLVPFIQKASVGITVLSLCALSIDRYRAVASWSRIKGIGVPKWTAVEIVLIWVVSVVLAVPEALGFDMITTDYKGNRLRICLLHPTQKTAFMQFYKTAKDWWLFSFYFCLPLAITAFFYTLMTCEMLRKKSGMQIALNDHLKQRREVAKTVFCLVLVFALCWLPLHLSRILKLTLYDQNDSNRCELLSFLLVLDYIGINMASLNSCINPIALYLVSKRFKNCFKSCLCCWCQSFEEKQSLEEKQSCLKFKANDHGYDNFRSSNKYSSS

[11] = target: T2, Endothelin receptor type B; test: Binding assay performed using human Endothelin B receptor (hETB) expressed in chinese hamster ovary cells(CHO); assay type: cell-based
[12] = as §1; assay type: ADME, organism-based; parameters: concentration or dose not given beside the values; settings: rat, in vivo
[13] = target: T4, Endothelin-1 receptor (Rattus norvegicus, UniProt P26684); test: Ability to displace endothelin ([125I]ET1) from endothelin A receptor derived from MMQ cells of rodent.; assay type: cell-based, Rodentia sp.
T4 sequence (P26684 whole entry): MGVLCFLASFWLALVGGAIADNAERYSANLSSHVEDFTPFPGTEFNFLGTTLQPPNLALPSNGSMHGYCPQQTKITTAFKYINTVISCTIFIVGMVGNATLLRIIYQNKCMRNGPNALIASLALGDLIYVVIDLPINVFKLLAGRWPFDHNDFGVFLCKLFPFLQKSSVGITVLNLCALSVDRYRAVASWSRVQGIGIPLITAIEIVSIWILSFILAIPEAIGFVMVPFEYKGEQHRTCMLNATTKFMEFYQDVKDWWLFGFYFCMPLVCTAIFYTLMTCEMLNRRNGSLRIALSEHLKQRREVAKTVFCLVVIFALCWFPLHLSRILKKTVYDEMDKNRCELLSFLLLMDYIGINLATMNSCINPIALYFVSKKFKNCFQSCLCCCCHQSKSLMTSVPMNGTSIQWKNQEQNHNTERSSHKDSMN

[14] = target: T1, Endothelin-1 receptor; test: Binding assay performed using human Endothelin A receptor (hETA) expressed in chinese hamster ovary cells(CHO).; assay type: cell-based

| Structure (SMILES) | pKi [1] | bioavailability [2] | Ratio [3] | pKi [4] | half-life [5] | Cmax [6] | pIC50 [7] | half-life [8] | AUC [9] | pIC50 [10] | pIC50 [11] | pIC50 [1] | pIC50 [4] | AUC [12] | pIC50 [13] | pIC50 [14] |
| --- | --- | --- | --- | --- | --- | --- | --- | --- | --- | --- | --- | --- | --- | --- | --- | --- |
| CCCOc1ccc2c(c1)[C@@H](c1ccc(OC)cc1OCCO)[C@H](C(=O)O)[C@H]2c1ccc2c(c1)OCO2 | 8.96 | 60% | 100 | 6.96 | 2 h | – | – | – | – | – | – | – | – | – | – | – |
| CCCCCS(=O)(=O)N(CCC)CCN1C[C@H](c2ccc3c(c2)OCO3)[C@@H](C(=O)O)[C@@H]1c1ccc(OC)c(F)c1 (stereo in doubt; 15b) | – | 54% | – | – | 5 h | 2400 ng/mL | 8.89 | 8.1 h | 11200 ng·h/mL | 9.54 | 9.55 | – | – | – | – | – |
| CC(C)C[C@@H]1NC(=O)[C@@H](c2cccs2)NC(=O)[C@H](CC(=O)O)NC(=O)[C@H](CC(=O)N2CCN(c3ccccc3)CC2)NC(=O)[C@@H](CC(=O)O)NC(=O)[C@@H](Cc2c[nH]c3ccccc23)NC1=O (cyclo(D(Piperazinyl(4-Ph))D[dGly(2-thienyl)]L[dW][dD])) | – | – | 540 | – | 0.5 h | – | – | – | – | – | – | 9.62 | 6.89 | – | – | – |
| CCCOc1ccc2c(c1)[C@@H](c1ccc(OC)cc1OCC(=O)O)[C@H](C(=O)O)[C@H]2c1ccc2c(c1)OCO2 [SB-209670] | 9.70 | – | 90 | 7.74 | – | – | – | – | – | – | – | – | – | – | – | – |
| CCCCS(=O)(=O)N(CCC)CCN1C[C@H](c2ccc3c(c2)OCO3)[C@@H](C(=O)O)[C@@H]1c1ccc(OC)c(F)c1 (stereo in doubt; 15a) | – | 31% | – | – | 6.9 h | 1100 ng/mL | 9.22 | 7.3 h | – | 9.49 | 9.33 | – | – | 3700 ng·h/mL | – | – |
| CCCCCCS(=O)(=O)N(CCC)CCN1C[C@H](c2ccc3c(c2)OCO3)[C@@H](C(=O)O)[C@@H]1c1ccc(OC)c(F)c1 (stereo in doubt; 15c) | – | 40% | – | – | 3.3 h | 700 ng/mL | 8.95 | 6.4 h | 2800 ng·h/mL | 9.47 | 9.32 | – | – | – | – | – |
| CCCc1cc(C(=O)O)ccc1OC(C(=O)NS(=O)(=O)c1ccc(C(C)C)cc1)c1ccc2c(c1)OCO2 [L-754142] | – | 60% | 17 | – | 2 h | – | – | – | – | – | – | 9.59 | 8.36 | – | – | – |
| CCCN(CCN1C[C@H](c2ccc3c(c2)OCO3)[C@@H](C(=O)O)[C@@H]1c1ccc(OC)c(F)c1)S(=O)(=O)CCCC(F)(F)F (stereo in doubt; 15e) | – | 25% | – | – | 4.3 h | 1200 ng/mL | 8.84 | 8.9 h | 4300 ng·h/mL | 9.49 | 9.70 | – | – | – | – | – |
| CCCN(CCN1C[C@H](c2ccc3c(c2)OCO3)[C@@H](C(=O)O)[C@@H]1c1ccc(OC)c(F)c1)S(=O)(=O)CCCCl (stereo in doubt; 15d) | – | 25% | – | – | 14 h | 400 ng/mL | 9.08 | 9.6 h | 2200 ng·h/mL | 9.70 | 9.85 | – | – | – | 10.03 | 10.15 |
